# Compound activity: PubChem, several laboratories
# TRPC4 block = blocks the mouse TRPC4 cation channel | AID 2247 | HEK293 TRPC4beta/mu-opioid, DAMGO-evoked Fluo4 calcium flux; hits give low values | B-score at 10 µM | Q9QUQ5 | 0.39% of 300,000 active;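 active = B-score over 3 SD under the library average, no early fluorescence shift, positive overall ratio signal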
#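 Test system – stable TRPC4beta/mu-opioid receptor HEK293 cells · Probe or stimulus – DAMGO, a submaximal dose followed by a maximal one · Dosing – one concentration per compound · Signal – Fluo4 calcium fluorescence by kinetic imaging, 5 s 1 Hz baseline · Evaluation – per-well B score of integrated baseline-normalized Fluo4 ratio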
# TRPC6 inhibitor = mouse TRPC6 channel inhibition; Q61143; HEK293-TRPC6, membrane potential dye, ACh-evoked depolarization; hits give low values; B-score at 10 µM; 1.1% of 310,000 active;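 active = B-score under library mean minus 3 SD, initial fluorescence not abnormally high, positive integrated signal ratio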;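 note: B-score derived from integrated fluorescence ratio over the kinetic read; more negative B-score means stronger inhibition of depolarization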
# Target sequence (Q61143 whole entry, looked up): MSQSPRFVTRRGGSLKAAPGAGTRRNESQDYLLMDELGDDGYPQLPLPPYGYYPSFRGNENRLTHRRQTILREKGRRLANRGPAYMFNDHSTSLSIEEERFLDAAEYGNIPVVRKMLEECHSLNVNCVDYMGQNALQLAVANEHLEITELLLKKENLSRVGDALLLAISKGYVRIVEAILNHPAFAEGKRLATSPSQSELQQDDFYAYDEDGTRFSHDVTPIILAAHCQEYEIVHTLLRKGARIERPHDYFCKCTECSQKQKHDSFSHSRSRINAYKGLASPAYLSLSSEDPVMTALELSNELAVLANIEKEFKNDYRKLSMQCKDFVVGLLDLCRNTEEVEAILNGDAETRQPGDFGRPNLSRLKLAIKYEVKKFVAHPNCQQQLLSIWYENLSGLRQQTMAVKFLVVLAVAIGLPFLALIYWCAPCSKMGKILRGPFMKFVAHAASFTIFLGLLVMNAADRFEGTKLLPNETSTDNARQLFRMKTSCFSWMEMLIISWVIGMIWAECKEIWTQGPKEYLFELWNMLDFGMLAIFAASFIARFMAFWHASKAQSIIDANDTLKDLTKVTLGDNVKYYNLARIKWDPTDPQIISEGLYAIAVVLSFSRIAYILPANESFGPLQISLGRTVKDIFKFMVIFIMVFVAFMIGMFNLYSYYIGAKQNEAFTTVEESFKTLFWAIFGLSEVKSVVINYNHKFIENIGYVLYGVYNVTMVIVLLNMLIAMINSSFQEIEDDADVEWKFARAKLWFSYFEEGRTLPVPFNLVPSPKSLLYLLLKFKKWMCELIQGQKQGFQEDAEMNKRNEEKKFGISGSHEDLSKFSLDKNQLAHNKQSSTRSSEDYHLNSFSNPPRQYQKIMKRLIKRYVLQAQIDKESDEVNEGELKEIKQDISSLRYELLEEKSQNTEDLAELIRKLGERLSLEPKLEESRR
# Yeast superoxide = caloric restriction mimetics inhibiting age-related superoxide in yeast. 0.18% of 330,000 active. superoxide response (% of plate mean), % at 10 µM. S. cerevisiae aged cells, superoxide DHE fluorescence; hits give low values;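 active = superoxide response under a set limit, about three screen SD below normal, cut at about 65% in these data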;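 note: yeast aged for seven days with compound at 30 °C before DHE staining; 100% = average MFI of all compound-treated wells on the plate with controls excluded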
# TRPC6 activator = mouse TRPC6 channel activation; Q61143; HEK293-TRPC6 membrane potential dye fluorescence; hits give high values; B-score at 10 µM; 0.13% of 310,000 active;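 active = B-score of the integrated fluorescence ratio above library mean plus 3 SD, and starting fluorescence ratio within library mean plus 5 SD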;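 note: higher score means more depolarization so channel activation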
# TRPC4 potent = TRPC4 (mouse) allosteric potentiation. HEK293 TRPC4beta/mu-opioid, DAMGO EC20, Fluo-4 Ca2+ flux; hits give high values. Q9QUQ5. B-score at 10 µM. 0.42% of 310,000 active;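 active = B-score of calcium response area above 5 SD of library B-scores, with initial fluorescence ratio within 5 SD of library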;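 note: B-score of integrated fluorescence ratio over time as area under calcium response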
# TRPC4 act = TRPC4 (mouse) channel activation. 0.49% of 310,000 active. Q9QUQ5. HEK293 TRPC4beta/mu-opioid, Fluo4 calcium fluorescence; hits give high values. B-score at 10 µM. AID 2237;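 active = B-score above 5 SD of library B-scores, and initial fluorescence ratio not above library mean plus 5 SD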;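 note: positive B-score marks a calcium rise read as TRPC4 activation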
#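 Assay system: HEK293 stable line with TRPC4beta plus mu-opioid receptor; schedule: 45 min room-temperature Fluo4 loading, 110 s read; technique: kinetic Fluo4 calcium fluorescence; evaluation: integrated baseline-normalised fluorescence ratio, converted to per-well B score; controls: buffer (low) and maximal DAMGO (high)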
# TRPC4 spec 2 = mouse TRPC4 off-target activity of TRPC6 inhibitors, second screen. shares compounds with TRPC6 inhibitor. HEK293 TRPC4/MOR, membrane potential dye fluorescence; channel activated by saturating DAMGO dose. inhibition, % at 10 µM. 42% of 920 active;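 active = compounds whose fluorescence signal differed from control wells by over 3 SD, either direction, in both duplicate plates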
# TRPC4 spec = selectivity of TRPC6 inhibitors: effect on mouse TRPC4; AID 2777; shares compounds with TRPC6 inhibitor; HEK293 TRPC4/mu-opioid, membrane potential fluorescence; activity change, negative = inhibition, % at 10 µM; 61% of 920 active;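 active = rise or fall in signal beyond 3 SD of buffer-only wells in both replicate plates, either sign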;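 note: integrated kinetic ratio of fluorescence range over baseline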
# HEK293 MPD ctr 2-1 = second check of TRPC6 inhibitor effects in parental HEK293 cells | AID 2779 | signal change vs control, % at 10 µM | parental HEK293 membrane potential dye fluorescence; maximal acetylcholine challenge after compound addition | shares compounds with TRPC6 inhibitor | 31% of 920 active;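 active = membrane potential signal moving either way by over 3 SD of the maximum-effect control, in both duplicate plates, meaning non-specific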
# HEK293 MPD ctr-1 = parental HEK293 nonspecific activity of TRPC6 inhibitors; shares compounds with TRPC6 inhibitor; parental HEK293 membrane potential dye fluorescence; membrane potential signal change, % at 10 µM; 60% of 920 active;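 active = membrane potential signal shifting up or down by more than 3 SD of buffer-only wells, on both duplicate plates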
# HEK293 MPD ctr-2 = counter-screen for TRPC6 modulators: effect in parental HEK293 cells | AID 488924 | membrane potential dye fluorescence | 51% of 2,400 active | shares compounds with TRPC6 inhibitor | membrane potential signal change, % at 10 µM;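 active = membrane potential signal moves up or down beyond 5 SD from buffer-only wells, on both duplicate plates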
# HEK293 MPD ctr 2-2 = second check of TRPC6 modulator effects in parental HEK293 cells | shares compounds with TRPC6 inhibitor | membrane potential dye fluorescence; after compound, maximal acetylcholine stimulation | inhibition, % at 10 µM | 14% of 2,400 active;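 active = membrane potential signal drops by more than 5 SD from the mean control signal, in both duplicate plates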;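 note: plate controls were acetylcholine ECmax control wells for no effect and buffer only wells for full effect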
# TRPC4 ctr mod = mouse TRPC4 off-target activity of TRPC6 modulators; shares compounds with TRPC6 inhibitor; AID 488927; 69% of 2,400 active; percent change from control (negative = decrease, positive = increase), % at 10 µM; HEK293 TRPC4/mu-opioid, membrane potential fluorescence;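 active = membrane potential signal moved up or down beyond 5 SD of buffer control wells, in both duplicate plates, actives on both sides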;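 note: plate controls were assay buffer wells for no effect and DAMGO maximal-effect wells for full effect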
# TRPC4 ctr inh 2 = mouse TRPC4 off-target activity of TRPC6 modulators, second screen. shares compounds with TRPC6 inhibitor. HEK293 TRPC4/mu-opioid, membrane potential dye fluorescence; stimulated with maximal-effect DAMGO. inhibition, % at 10 µM. 55% of 2,400 active. AID 488928;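 active = drop in membrane potential signal beyond 5 SD of the control wells in both duplicate plates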;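 note: TRPC4 counter screen for TRPC6 hits run under conditions tuned for TRPC6 not TRPC4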
# TRPC6 block conf = mouse TRPC6 inhibitor confirmation; shares compounds with TRPC6 inhibitor; HEK293-TRPC6, membrane potential dye, ACh-evoked depolarization; inhibition, % at 10 µM; 43% of 3,300 active; AID 488960;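 active = fluorescence ratio falls more than 5 SD below the full-stimulation control mean, in both duplicate runs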;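 note: integrated fluorescence ratio of peak minus minimum over baseline after agonist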
# TRPC6 act conf = confirmation of mouse TRPC6 activators | shares compounds with TRPC6 inhibitor | HEK293-TRPC6 membrane potential dye fluorescence, FDSS | activation, % at 10 µM | 11% of 2,800 active | AID 488961;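 active = ratio signal rise beyond 5 SD above unstimulated control wells' mean, seen in both duplicate runs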;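 note: plate controls were buffer EC0 wells for no effect and acetylcholine ECmax response for full effect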
# * hit, by the source's call; i = inactive; / = no result shown; + = active, no number; ! = not confirmed by another sample. A selection: hits, their analogues and other compounds. The true share with any hit is near 2.3%.
SMILES,TRPC4 block,TRPC6 inhibitor,Yeast superoxide,TRPC6 activator,TRPC4 potent,TRPC4 act,HEK293 MPD ctr-2,HEK293 MPD ctr 2-2,TRPC4 ctr mod,TRPC4 ctr inh 2,TRPC6 block conf,TRPC6 act conf,others
O=C(NCCCN1CCCC1)c1cc2c(Cl)nc3ccccc3c2s1,i,-6.6*,99.6,i,i,i,i,i,i,35.0%*,i,i,
CN(c1ccccc1)S(=O)(=O)c1ccc2c(c1)OCCO2,/,/,116.1,/,/,/,/,/,/,/,/,/,
NC(=O)c1c(NC(=O)C2c3ccccc3Oc3ccccc32)sc2c1CCCCC2,i,-5.06*,99.7,i,i,i,i,i,i,i,i,i,
O=C(NCC1CCCO1)C1CCCN(Cc2cnn(-c3ccccc3)c2-n2cccc2)C1 (stereo not given),i,i,98.6,i,i,i,/,/,/,/,/,/,
C=CC[C@@H](CC(=O)NCCO)C(=O)N[C@@H](COC(=O)[C@@H](CC=C)Cc1ccc(F)cc1)Cc1ccccc1,/,/,80.8,/,/,/,/,/,/,/,/,/,
CC1CCN(C2=C(NS(=O)(=O)c3ccccc3)C(=O)c3ccccc3C2=O)CC1,i,-7.69*,142.5,i,i,i,i,i,-27.0%*,82.0%*,i,i,
O=C(CSc1nc2c(c(=O)n1-c1ccc(Br)cc1)SCC2)NCC1CCCO1 (stereo not given),i,-5.01*,93.0,i,i,i,108.5%*,i,25.0%*,32.0%*,51.0%*,/,
COc1ccc(S(=O)(=O)N2CCC(C(=O)Nc3ccc(S(=O)(=O)N4CCCC4)cc3)CC2)cc1OC,i,-5.42*,98.4,i,i,i,i,i,i,i,i,i,
CN(C)CCOC1c2ccccc2CSc2ccccc21 (stereo not given),i,-7.76*,100.0,i,i,i,/,/,/,/,53.3%*,/,TRPC4 spec 2=i;TRPC4 spec=5.7%*;HEK293 MPD ctr 2-1=39.5%*;HEK293 MPD ctr-1=6.8%*
COc1cc(Nc2c3ccccc3nc3ccccc23)cc(OC)c1OC,i,-7.07*,96.1,i,i,i,-132.5%*,i,-37.5%*,60.0%*,i,i,
CCN(CC)CCCN(C(=O)c1ccc(Br)cc1)c1nc(-c2ccc(OC)cc2)cs1,i,-6.16*,103.9,i,i,i,i,i,i,72.0%*,53.0%*,i,
CCCCc1c(C)c(C#N)c2nc3ccccc3n2c1NCCN(C)C,i,i,/,i,i,i,/,/,/,/,/,/,
C/C(CCc1oc2ccc(Cl)cc2c1-c1ccc(C)o1)=N\O,i,i,106.7,i,i,i,/,/,/,/,/,/,
c1ccc(-c2nc3ccccc3[nH]2)nc1,i,i,88.6,i,i,i,/,/,/,/,/,/,
Cc1cc2c(cc1S(=O)(=O)Nc1cccc(C)c1C)n(C)c(=O)c(=O)n2C,i,i,120.2,i,i,i,/,/,/,/,/,/,
Cc1ccc(CNC(=O)Cn2cncn2)cc1,i,i,106.1,i,i,i,/,/,/,/,/,/,
Cc1ccc(NS(=O)(=O)c2cc(Br)cnc2N)c(Cl)c1,i,i,91.0,i,i,i,/,/,/,/,/,/,
CCc1nonc1NC(=O)c1oc2cc(Br)ccc2c1C,i,i,113.0,i,i,i,/,/,/,/,/,/,
CC1C/C(=C/c2cccn2C)C(=O)/C(=C/c2cccn2C)C1 (stereo not given),i,i,114.0,78.9*,i,i,+,i,440.5%*,i,i,311.0%*,
CS(=O)(=O)NCCNc1ccc(Cl)cc1[N+](=O)[O-],i,i,110.6,i,i,i,/,/,/,/,/,/,
C=CCn1c(O)c(C2=c3ccccc3=NC2=O)sc1=Nc1ccc(O)cc1,i,-8.02*,109.4,i,i,i,/,/,/,/,54.9%*,i,TRPC4 spec 2=i;TRPC4 spec=-15.0%*;HEK293 MPD ctr 2-1=i;HEK293 MPD ctr-1=-137.5%*
CC(C)Cc1nnc(NC(=O)c2cc([N+](=O)[O-])ccc2N2CCOCC2)s1,i,-5.22*,104.7,i,i,i,i,i,i,i,i,i,
CC(=O)c1ccc(N2CCN(C(=O)CCC(=O)Nc3ccc4nc(N5CCN(C)CC5)cc(C)c4c3)CC2)cc1,i,i,99.0,13.1*,i,i,i,i,16.0%*,i,i,i,
Cc1c(C)n(Cc2ccccc2)c2ncnc(NN)c12,i,i,92.5,i,i,i,/,/,/,/,/,/,
CN1N=C(C(C)(C)C)CSC1=Nc1ccc(F)cc1,i,i,66.2,i,i,i,/,/,/,/,/,/,
COC(=O)[C@@H](NC(=O)N1CCN(c2cccc(C(F)(F)F)c2)CC1)C(C)C,i,-6.36*,86.1,i,i,i,i,i,i,i,i,i,
CCn1c(SCC(N)=O)nc2sc3c(c2c1=O)CCN(C)C3,i,-5.95*,126.9,i,i,i,-203.0%*,i,-36.5%*,36.0%*,44.5%*,i,
CN(C)/C=C1\SC(=S)N(c2ccc(Br)cc2)C1=O,i,i,96.2,i,i,i,/,/,/,/,/,/,
